Results reported in ChEMBL document CHEMBL6092204, “Synthesis of pyridyl pyrimidine hedgehog signaling pathway inhibitors and their antitumor activity in human pancreatic cancer” (Eur J Med Chem, 2024).
Activity calls are given as the source filed them. The calls are words filed in the database; no cut-off is given here.

What was measured:
[1] = target: Protein smoothened (Homo sapiens) (UniProt Q99835); test: Antagonist activity at Smo (unknown origin) transfected in HEK293T cells incubated for 2 hrs by BODIPY-Cyclopamine based competitive binding assay; format: cell-based; settings: filed as antagonist, dose 10-50 nM
Summary of the method: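 […] cells stably transfected with a Smo plasmid, with expression confirmed by Western blot. Cells (2×10^4/well) were grown 24 h in poly-L-lysine-coated wells, then fixed with 4% paraformaldehyde and DAPI-stained. BODIPY-cyclopamine (100 nM) was added together with test compound for 2 h. Green fluorescence was imaged by fluorescence microscopy.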

BXPC-3 [2] = test: Antiproliferative activity against human BXPC-3 cells assessed as inhibition of cell viability incubated for 48 hrs by MTT assay; format: functional, cell-based; settings: BXPC-3, 48 h
Summary of the method: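 Cells in log phase were seeded at 8,000-10,000/well and allowed to adhere overnight at 37 °C, 5% CO2. Compound from DMSO stock, diluted in medium, was applied for 48 h; controls got drug-free medium, blanks held medium only. MTT (5 mg/mL stock) 4 h, formazan dissolved in DMSO, A490 read. Viability was blank-corrected against untreated cells; IC50 came from a fitted curve; three separate experiments.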

PANC-1 [3] = test: Inhibition of Hh signaling pathway in human PANC-1 cells assessed as reduction in Gli1 mRNA level incubated for 48 hrs by qRT-PCR analysis; format: cell-based; settings: dose 2.5-10 µM
Summary of the method: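 Total RNA was extracted by column kit after 48 h treatment and checked spectrophotometrically. Gli1 and Ptch1 transcripts were quantified by real-time RT-qPCR with GAPDH as internal control. Results are fold change relative to the untreated group; three separate experiments.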

PANC-1 [4] = test: Induction of apoptosis in human PANC-1 cells assessed as viable cells at 2.5 uM incubated for 48 hrs by Annexin V-FITC/PI staining based flow cytometry (reference value: 93.2 %); format: functional; settings: read-out: Activity
PANC-1 [5] = test: Induction of apoptosis in human PANC-1 cells assessed as early apoptotic cells at 2.5 uM incubated for 48 hrs by Annexin V-FITC/PI staining based flow cytometry (reference value: 1.88 %); format: functional
PANC-1 [6] = test: Induction of apoptosis in human PANC-1 cells assessed as necrotic cells at 2.5 uM incubated for 48 hrs by Annexin V-FITC/PI staining based flow cytometry (reference value: 2.24 %); format: functional
PANC-1 [7] = test: Induction of apoptosis in human PANC-1 cells assessed as early apoptotic cells at 5 uM incubated for 48 hrs by Annexin V-FITC/PI staining based flow cytometry (reference value: 1.88 %); format: functional
PANC-1 [8] = test: Induction of apoptosis in human PANC-1 cells assessed as late apoptotic cells at 8 uM incubated for 48 hrs by Annexin V-FITC/PI staining based flow cytometry (reference value: 2.74 %); format: functional
PANC-1 [9] = test: Induction of apoptosis in human PANC-1 cells assessed as necrotic cells at 10 uM incubated for 48 hrs by Annexin V-FITC/PI staining based flow cytometry (reference value: 2.24 %); format: functional
BXPC-3 [10] = test: Induction of apoptosis in human BXPC-3 cells assessed as early apoptotic cells at 5 uM incubated for 48 hrs by Annexin V-FITC/PI staining based flow cytometry (reference value: 1.11 %); format: functional
BXPC-3 [11] = test: Induction of apoptosis in human BXPC-3 cells assessed as late apoptotic cells at 5 uM incubated for 48 hrs by Annexin V-FITC/PI staining based flow cytometry (reference value: 6.72 %); format: functional
BXPC-3 [12] = test: Induction of apoptosis in human BXPC-3 cells assessed as necrotic cells at 8 uM incubated for 48 hrs by Annexin V-FITC/PI staining based flow cytometry (reference value: 0.71 %); format: functional
BXPC-3 [13] = test: Induction of apoptosis in human BXPC-3 cells assessed as early apoptotic cells at 10 uM incubated for 48 hrs by Annexin V-FITC/PI staining based flow cytometry (reference value: 1.11 %); format: functional
PANC-1 [14] = test: Induction of cell cycle arrest in human PANC-1 cells assessed as accumulation at G1 phase at 2.5 uM incubated for 48 hrs by PI/RNase staining based flow cytometry (reference value: 82.0 %); format: functional
PANC-1 [15] = test: Induction of cell cycle arrest in human PANC-1 cells assessed as accumulation at S phase at 2.5 uM incubated for 48 hrs by PI/RNase staining based flow cytometry (reference value: 7.58 %); format: functional
PANC-1 [16] = test: Induction of cell cycle arrest in human PANC-1 cells assessed as accumulation at G1 phase at 10 uM incubated for 48 hrs by PI/RNase staining based flow cytometry (reference value: 82.0 %); format: functional
BXPC-3 [17] = test: Induction of cell cycle arrest in human BXPC-3 cells assessed as accumulation at S phase at 5 uM incubated for 48 hrs by PI/RNase staining based flow cytometry (reference value: 8.18 %); format: functional
BXPC-3 [18] = test: Induction of cell cycle arrest in human BXPC-3 cells assessed as accumulation at G2 phase at 5 uM incubated for 48 hrs by PI/RNase staining based flow cytometry (reference value: 8.15 %); format: functional
BXPC-3 [19] = test: Induction of cell cycle arrest in human BXPC-3 cells assessed as accumulation at G1 phase at 10 uM incubated for 48 hrs by PI/RNase staining based flow cytometry (reference value: 84.2 %); format: functional
BxPC-3 [20] = test: Antitumor activity aginst human BxPC-3 cells xenografted in BALB/c nude mouse assessed as tumor growth inhibition at 5 to 15 mg/kg, ip qd for 21 days; settings: dose 5-15 mg/kg, time 21.0 day
[21] = Toxicity in BALB/c nude mouse xenografted with human BxPC-3 cells assessed as necrosis in spleen at 5 to 15 mg/kg, ip qd for 21 days by H and E staining based analysis; settings: in vivo, 504 h
[22] = Toxicity in BALB/c nude mouse xenografted with human BxPC-3 cells assessed as cellular edema in lung at 5 to 15 mg/kg, ip qd for 21 days by H and E staining based analysis; settings: in vivo, 504 h
[23] = Toxicity in BALB/c nude mouse xenografted with human BxPC-3 cells assessed as tissue fibrosis in lung at 5 to 15 mg/kg, ip qd for 21 days by H and E staining based analysis; settings: in vivo, 504 h
[24] = Toxicity in BALB/c nude mouse xenografted with human BxPC-3 cells assessed as tissue fibrosis in heart at 5 to 15 mg/kg, ip qd for 21 days by H and E staining based analysis; settings: in vivo, 504 h
[25] = Toxicity in BALB/c nude mouse xenografted with human BxPC-3 cells assessed as tissue fibrosis in liver at 5 to 15 mg/kg, ip qd for 21 days by H and E staining based analysis; settings: in vivo, 504 h
[26] = Toxicity in BALB/c nude mouse xenografted with human BxPC-3 cells assessed as inflammatory infiltration in spleen at 5 to 15 mg/kg, ip qd for 21 days by H and E staining based analysis; settings: in vivo, 504 h

Chain of Protein smoothened (Homo sapiens) (Q99835 whole entry): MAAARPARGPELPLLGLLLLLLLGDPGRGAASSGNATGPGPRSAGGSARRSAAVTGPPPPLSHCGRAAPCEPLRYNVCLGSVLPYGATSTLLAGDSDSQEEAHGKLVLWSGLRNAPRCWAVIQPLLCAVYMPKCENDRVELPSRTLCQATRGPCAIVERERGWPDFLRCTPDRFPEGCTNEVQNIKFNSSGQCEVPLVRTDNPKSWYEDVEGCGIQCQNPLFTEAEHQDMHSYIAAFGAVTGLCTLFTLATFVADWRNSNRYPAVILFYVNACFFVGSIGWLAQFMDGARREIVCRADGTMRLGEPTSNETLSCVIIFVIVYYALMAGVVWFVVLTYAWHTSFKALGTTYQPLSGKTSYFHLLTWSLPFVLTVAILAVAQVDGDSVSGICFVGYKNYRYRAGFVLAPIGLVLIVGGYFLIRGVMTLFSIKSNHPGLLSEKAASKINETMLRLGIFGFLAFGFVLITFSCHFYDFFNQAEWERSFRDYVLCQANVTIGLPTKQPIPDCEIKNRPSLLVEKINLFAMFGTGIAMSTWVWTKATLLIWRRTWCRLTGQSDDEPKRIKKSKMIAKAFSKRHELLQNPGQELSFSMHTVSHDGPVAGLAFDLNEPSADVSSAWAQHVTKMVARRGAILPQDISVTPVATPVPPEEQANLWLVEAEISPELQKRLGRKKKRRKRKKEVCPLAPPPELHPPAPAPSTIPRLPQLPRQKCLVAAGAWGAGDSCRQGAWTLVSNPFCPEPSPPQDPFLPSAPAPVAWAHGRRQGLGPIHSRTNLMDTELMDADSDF

## CN(C)Cc1ccc(NC(=O)c2ccc(Nc3nccc(-c4cccnc4)n3)cc2)cc1
[1]
  Activity: Dose-dependent-effect; Exhibited Fluorescence Quenching Activity Similar To Compound 1
BXPC-3 [2]
  IC50: 3.57 µM
PANC-1 [3]
  inhibition: Dose-dependent-effect
PANC-1 [4]
  viability at 2.5 µM: 90.7%
PANC-1 [5]
  Activity: 1.97%
PANC-1 [6]
  Activity: 2.19%
PANC-1 [7]
  Activity: 3.29%
PANC-1 [8]
  Activity: 8.97%
PANC-1 [9]
  Activity: 2.56%
BXPC-3 [10]
  Activity: 2.71%
BXPC-3 [11]
  Activity: 10.8%
BXPC-3 [12]
  Activity: 2.47%
BXPC-3 [13]
  Activity: 1.86%
PANC-1 [14]
  Activity: 83.7%
PANC-1 [15]
  Activity: 7.73%
PANC-1 [16]
  Activity: 72.7%
BXPC-3 [17]
  Activity: 4.09%
BXPC-3 [18]
  Activity: 12.5%
BXPC-3 [19]
  Activity: 92.9%
BxPC-3 [20]
  inhibition: Active
[21]
  Activity: Non-toxic
[22]
  Activity: Non-toxic
[23]
  Activity: Non-toxic
[24]
  Activity: Non-toxic
[25]
  Activity: Non-toxic
[26]
  Activity: Non-toxic
